This note sets out measurements from ChEMBL document CHEMBL2384910, “Lead optimization of 5-amino-6-(2,2-dimethyl-5-oxo-4-phenylpiperazin-1-yl)-4-hydroxyhexanamides to reduce a cardiac safety issue: discovery of DS-8108b, an orally active renin inhibitor” (Bioorg Med Chem, 2013).

The species entered for one data set is Oryctolagus cuniculus. Kind of data set: Cardiotoxicity in New Zealand White rabbit heart assessed as change in QTc interval at 100 uM after 20 mins relative to baseline. The class given is toxicity. The note with it: ex_vivo. Put shortly: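 Isolated Langendorff-perfused hearts from female NZW rabbits anesthetized with thiopental 30 mg/kg iv; heart excised into chilled Krebs-Henseleit solution. After parameters stabilized, compound perfused at 10, 30 and 100 µM for 20 min; ECG changes expressed as % change from baseline.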

Data set [1] has as its system Canis familiaris. Kind of data set: Cardiotoxicity in anesthetized beagle dog assessed as change in heart rate at 0.5 mg/kg/min, iv after 30 mins relative to baseline. The note with it: in vivo, 0.5 h. The data set is classed as toxicity, organism-based, Canis lupus familiaris. Set-up: route intravenous. Put shortly:
(§1)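 Anesthetized dogs; after ECG parameters stabilized, compound infused iv continuously at 0.5 mg/kg/min for 1 h. ECG changes at 30 min as % change from baseline; 2 mL blood drawn from left femoral artery for plasma drug concentration.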

In data set [2] the test system is Cynomolgus monkey. Kind of data set: Cardiotoxicity in conscious cynomolgus monkey assessed as change in QTc interval at 1000 mg/kg, po after 4 hrs relative to baseline. The note with it: in vivo.
A short description of data set [3]: Plasma concentration cynomolgus monkey at 1000 mg/kg, po after 4 hrs. The data set is classed as ADME, organism-based, Macaca fascicularis. Also noted: dose 1000 mg/kg, route oral.
Data set [4] relates to Canis familiaris. Kind of data set: Cardiotoxicity in anesthetized beagle dog assessed as change in QTc interval at 0.5 mg/kg/min, iv after 30 mins relative to baseline. The data set is classed as toxicity, organism-based, Canis lupus familiaris. Also noted: route intravenous. The note with it: in vivo, 0.5 h. An outline of the steps: as §1
The target in a further data set is T1, Renin (Macaca fascicularis, UniProt Q6DLS0).
T1 sequence (Q6DLS0 whole entry): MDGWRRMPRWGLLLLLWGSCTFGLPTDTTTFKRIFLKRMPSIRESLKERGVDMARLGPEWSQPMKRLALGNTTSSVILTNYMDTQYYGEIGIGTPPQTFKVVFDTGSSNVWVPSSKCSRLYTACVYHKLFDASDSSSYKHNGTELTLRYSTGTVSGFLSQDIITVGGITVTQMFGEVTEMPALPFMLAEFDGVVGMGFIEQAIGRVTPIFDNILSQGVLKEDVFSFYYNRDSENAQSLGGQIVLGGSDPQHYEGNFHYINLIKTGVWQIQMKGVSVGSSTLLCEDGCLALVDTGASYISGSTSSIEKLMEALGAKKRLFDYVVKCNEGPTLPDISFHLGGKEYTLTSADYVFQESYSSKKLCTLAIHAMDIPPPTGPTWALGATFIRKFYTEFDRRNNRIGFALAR
Kind of data set: Inhibition of renin in cynomolgus monkey plasma after 1 hr by RIA. Put shortly:
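Pooled mixed-gender EDTA cynomolgus monkey plasma with pH adjusting solution and Inhibitor A, compound in 1% DMSO final, incubated 1 h at 37 °C. Angiotensin I by competitive RIA; uninhibited and 4 °C controls define % inhibition; IC50 from four-parameter fit; ratio is compound IC50 over aliskiren IC50 in same plasma batch; ≥2 replicates.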

The target in another data set is CYP3A4 (Homo sapiens, UniProt P08684). Kind of data set: Inhibition of CYP3A4 in human liver microsomes assessed as residual activity at 100 uM by LC/MS analysis. The class given is ADME, Microsome. The note with it: read-out: Activity.
CYP3A4, sequence (P08684 whole entry): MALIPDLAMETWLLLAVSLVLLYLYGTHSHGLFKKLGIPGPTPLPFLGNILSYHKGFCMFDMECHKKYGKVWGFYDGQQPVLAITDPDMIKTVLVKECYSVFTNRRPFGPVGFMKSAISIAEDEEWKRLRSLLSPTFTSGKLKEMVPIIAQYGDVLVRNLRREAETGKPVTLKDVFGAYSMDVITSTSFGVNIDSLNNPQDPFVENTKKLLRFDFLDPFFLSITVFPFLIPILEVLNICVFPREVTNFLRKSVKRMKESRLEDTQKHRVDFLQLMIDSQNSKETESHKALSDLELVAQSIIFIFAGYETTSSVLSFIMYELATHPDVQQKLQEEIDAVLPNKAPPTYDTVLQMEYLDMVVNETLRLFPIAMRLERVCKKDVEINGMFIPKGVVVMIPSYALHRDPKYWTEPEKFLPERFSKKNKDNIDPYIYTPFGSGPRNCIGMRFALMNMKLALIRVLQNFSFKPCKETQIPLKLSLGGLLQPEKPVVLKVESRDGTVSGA
Data set [5] concerns Cynomolgus monkey. Kind of data set: Inhibition of renin in po dosed furosemide pretreated cynomolgus monkey plasma after 1 to 24 hrs. The class given is functional, organism-based. The note with it: Macaca fascicularis. An outline of the steps:
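Cynomolgus monkeys pretreated with furosemide given single oral dose 1, 3 or 10 mg/kg or vehicle 1% methylcellulose. Venous blood into EDTA-2Na tubes at 1, 2, 4, 8, 24 h, chilled, centrifuged cold, plasma frozen; plasma renin activity by radioimmunoassay.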

In data set [6] the test system is Canis familiaris. Kind of data set: Cardiotoxicity in anesthetized beagle dog assessed as change in […] at 0.5 mg/kg/min, iv after 30 mins relative to baseline. The data set is classed as toxicity, organism-based, Canis lupus familiaris. Set-up: route intravenous. The note with it: in vivo, 0.5 h. An outline of the steps:
as §1

In data set [7] the test system is Cynomolgus monkey. Kind of data set: Cardiotoxicity in conscious cynomolgus monkey assessed as change in QRS width at 1000 mg/kg, po after 4 hrs relative to baseline. The note with it: in vivo.

As to `CC[C@H](C[C@H](O)[C@@H](N)CN1CC(=O)N(c2ccccc2Cl)CC1(C)C)C(=O)N[C@H]1C2CC3CC1C[C@](O)(C3)C2.O=C(O)/C=C/C(=O)O`, the Activity in the data set listed under Oryctolagus cuniculus was -3.2%; in the data set on Canis familiaris [1], -5.4%; with Cynomolgus monkey [2], -0.4%; in the data set on Canis familiaris [4], -1.4%; in the data set on Canis familiaris [6], -1.5%; in the data set with Cynomolgus monkey [7], -7.6%. This compound registered a concentration at 4 h in data set [3] of 5400 ng/mL. The IC50 against Renin came out at 6.3 nM. Besides, the activity at 100 µM at CYP3A4 turned out to be 77.9%. The inhibition result in the data set on Cynomolgus monkey [5] was “Dose-dependent effect”.
